# From the RNAGym collection of RNA variant scans (doi:10.1101/gad.245936.114)
# Fewer inactive variants are shown than the library holds.
# B1: tRNA (parent)
# chain: CUCUCGGUAGCCAAGUUGGUUUAAGGCGCAAGACUUUAAUUUAUCACUACGAAAUCUUGAGAUCGGGCGUUCGACUCGCCCCCGGGAGAUUUUUUCCUCGAGCAA
# Variants of: B1
# Assay: nonsense suppression (GFP-seq) (ratio to wild type); higher = more function; SUP4oc tRNA, yeast GFP reporter sort-seq
# Outline: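 Yeast carrying genome-integrated SUP4oc tRNA variants from a library with ~3% random mutations were grown in raffinose/galactose medium with 80 mg/L adenine. Each strain also carried a galactose-driven GFP ochre reporter and RFP. Cells were sorted into GFP/RFP bins, and each bin was Illumina-sequenced (phred ≥30). Nonsense suppression (GFPSEQ) is the bin median GFP/RFP, weighted by each variant's estimated cell share per bin, relative to wild-type SUP4oc; variants needed ≥100 reads and ≥30 cells.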
row,Variant,nonsense suppression
1,U16A C82U,0.886
2,U16A U21G,0.752
3,A13G A33U U57A,≤ 0.026
4,G15U U17A U55C,≤ 0.026
5,G15A G78A,0.0278
6,A13U A74U,0.051
7,A13U G65U,0.0575
8,A13U G65A,≤ 0.026
9,U16A U71G C75G,≤ 0.026
10,U16C U22C G61C,0.207
11,A14G A87U,≤ 0.026
12,G15C U17G G19C G25U,≤ 0.026
13,U16C U17G,1.07
14,A14G A30G,0.03
15,A14G A30U,0.0337
16,A13G A31G,0.149
17,A14C U21G A23C G69A U70A,≤ 0.026
18,U16C G61A U63A,0.186
19,U16C C27U,0.137
20,A13G C80U,0.0419
21,U16A A24C,0.872
22,U16A G61A,0.819
23,A13U,1.03
24,A13G,0.191

row,Variant,nonsense suppression
1,A14U G61A,0.0341
2,A14G U17A G59U,≤ 0.026
3,A13C U17G C75A,1.1
4,A13U G61C,0.191
5,A13U G61U,0.447
6,G15C G19C,≤ 0.026
7,A13C G28A,1.08
8,A13C G28U,0.0283
9,A13C G28C,0.794
10,U16C C68A G88U,≤ 0.026
11,G15A A24G C29G A60C,≤ 0.026
12,A13U G32C C56G C75U,0.912
13,A13U A54C G66A A74C G86A,≤ 0.026
14,A13U A62C,0.029
15,G15A G65A,≤ 0.026
16,A14G G19U A23G A30G C75U C82U,≤ 0.026
17,A13U C83U,0.157
18,A13G U20A,0.0339
19,U16C U21C A31U,0.204
20,A14G U35C,≤ 0.026
21,G15A C81U,0.0386
22,A13C G25A,0.0288
23,U16C G78A,0.837
24,U16C G78U,0.454

row,Variant,nonsense suppression
1,A13U U57A,0.0273
2,A14U A24U G26U C29G,≤ 0.026
3,A13U C79A G84U,≤ 0.026
4,G15C G26U U57C G78C,≤ 0.026
5,U16G A31G,1.15
6,U16A A60G,0.247
7,A13G A54C G69U G86U,≤ 0.026
8,A14C G65A,≤ 0.026
9,A14C A31C U58C C72A U76C C77G,≤ 0.026
10,G15U A23G G65C,≤ 0.026
11,A13U A24G G26C G32C A89C,≤ 0.026
12,A14G A24C A31G C56G,≤ 0.026
13,A13U C81A,≤ 0.026
14,A13U C81G,0.0578
15,G15C A23G G66A,≤ 0.026
16,U16C C82A G85A,≤ 0.026
17,A14U A60C G66A G67A,≤ 0.026
18,A13G U35C U71C,≤ 0.026
19,U16A A31G G86U,≤ 0.026
20,A13U A33G,0.194
21,A14U G61C C79U,≤ 0.026
22,A13G G67C C83G,≤ 0.026
23,A14U A54C C68A G73C G84A,0.202
24,A13G U16A,0.0391

row,Variant,nonsense suppression
1,A13G U16G,0.207
2,U16C G28A,1.06
3,A13C G73U,0.0412
4,A13C G73A,0.394
5,U16A G19C U70G C72G,≤ 0.026
6,A13G G61C,0.0301
7,A13C U17G,0.958
8,A13U U22G,1.06
9,G15A U63G C75G,≤ 0.026
10,U16C C29U,1.11
11,A13U U76C,0.836
12,A13G C56G U71G,≤ 0.026
13,U16C G32A G59A C82G,≤ 0.026
14,G15A U21C C82A,≤ 0.026
15,A14U G26A U57A,≤ 0.026
16,A14G G28U G78C,≤ 0.026
17,A14U G32C G88U,≤ 0.026
18,G15A G26U,≤ 0.026
19,A13C U35G U57C,≤ 0.026
20,A14C A31G A74U C80G,≤ 0.026
21,A14U G25C C27U,≤ 0.026
22,G15C A23G G61A,≤ 0.026
23,A14C U71A,≤ 0.026
24,A13C C80U,0.179

row,Variant,nonsense suppression
1,A13C U17A A31G,0.849
2,G15A G73C C75G,≤ 0.026
3,A13G U21G C77G,≤ 0.026
4,A14U U20C A24G C75G,≤ 0.026
5,A13U G78A,0.179
6,A13U G78C,0.0621
7,A13U G78U,0.236
8,A14U A33U C34G G59C,≤ 0.026
9,A14G A31G,0.0611
10,U16C U21A U22G,0.861
11,U16A U17G,1.16
12,U16A G78U,0.188
13,A13G C27A C29G A33U U76C G86U,≤ 0.026
14,G15U U35A U63C C68A,≤ 0.026
15,G15C A87U,≤ 0.026
16,A14C U16C G19A A23U C29U A30G C72G C82A,≤ 0.026
17,A13U U16G A33U,0.0384
18,U16G A54C C81U,0.0601
19,A13U A23U,0.0855
20,A14G C64A G65A,≤ 0.026
21,U16A A54U,1.06
22,A13G C29G G61U U70G,≤ 0.026
23,U16C A60G G86C,≤ 0.026
24,U16A U22C,1.08

row,Variant,nonsense suppression
1,A13C G84A,0.175
2,A13C G84C,0.0388
3,A14U A24C,0.0284
4,A14U G86A,≤ 0.026
5,A14U G86C,≤ 0.026
6,A14C A31U A33U,≤ 0.026
7,A13G U17C A23C C75A G88A,≤ 0.026
8,G15U U55A,≤ 0.026
9,G15C G67A,≤ 0.026
10,A14U A23G A62U G84A,≤ 0.026
11,A13C G88A,0.0766
12,A13C U57C,0.0326
13,A13U C72G,0.032
14,G15A U20G,0.189
15,U16C A30G,1.17
16,U16C C81G,≤ 0.026
17,U16C C81U,1.16
18,U16C U76A A89U,≤ 0.026
19,A13U U16G C82U,0.377
20,G15A A33G,0.0395
21,U16G,1
22,U16C,0.862
23,U16A,1
24,U16C A31G U57C,0.922

row,Variant,nonsense suppression
1,A13U A24G G61C,0.0375
2,A14G G26A G66C,≤ 0.026
3,G15C G18U U76G A87G,≤ 0.026
4,G15A C75A,0.854
5,G15U U16A G59C G66C U70A C82G,≤ 0.026
6,A13U G59U C80G,≤ 0.026
7,A13U U16A,0.837
8,A13U U16G,0.819
9,U16C A23G G28U,≤ 0.026
10,A13C G61U C68U,0.414
11,A14U U57G,≤ 0.026
12,A13U U21A U35C G84U,≤ 0.026
13,U16A C29U,0.186
14,G15U A23G U55G,≤ 0.026
15,A14G U57C U58A,≤ 0.026
16,G15A U22C,0.147
17,G15C G65A,≤ 0.026
18,U16C A31G,1.07
19,U16C U63C,1.11
20,U16A A33G,0.0423
21,U16G A30C A31G U55A U57A,≤ 0.026
22,A14G A54G,≤ 0.026
23,A14C U16G U55C,≤ 0.026
